Experimental data published in paper PMC3359018 (Chemical science (Royal Society of Chemistry : 2010), 2011).

What was measured:
[1] = target: T1, DC-SIGN producing Raji cells (Homo sapiens, UniProt Q9NNX6); experiment: Flow cytometry assay of binding and uptake of fluorescent mannosylated probe; format: cell-based; settings: competitor at 100 mM; Man-Fl-BSA probe
T1 sequence (Q9NNX6 1-404): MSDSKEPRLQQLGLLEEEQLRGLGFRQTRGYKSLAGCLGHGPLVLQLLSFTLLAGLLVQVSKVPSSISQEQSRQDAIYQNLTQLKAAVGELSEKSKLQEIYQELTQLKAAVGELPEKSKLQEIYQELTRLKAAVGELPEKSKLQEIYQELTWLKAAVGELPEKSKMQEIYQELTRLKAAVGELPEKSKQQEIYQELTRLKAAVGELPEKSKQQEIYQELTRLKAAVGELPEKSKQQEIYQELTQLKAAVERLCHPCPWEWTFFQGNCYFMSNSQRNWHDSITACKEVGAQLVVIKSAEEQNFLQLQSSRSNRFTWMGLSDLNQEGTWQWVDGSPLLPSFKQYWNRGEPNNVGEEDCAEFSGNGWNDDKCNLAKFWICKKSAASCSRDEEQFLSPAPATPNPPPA
Method in brief: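 Raji (Burkitt's lymphoma) cells stably transfected with a DC-SIGN expression vector. Surface DC-SIGN was checked with AZND1-PE antibody by microscopy and with DCN46-FITC by flow cytometry. Cells were exposed to fluorescent Man-Fl-BSA with or without test compound; ManNAc (100 mM) served as carbohydrate competitor. Percent inhibition was taken from the geometric mean fluorescence, normalized to cells without inhibitor.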

[2] = target: T2, extracellular domain of DC-SIGN (immobilized tetrameric DC-SIGN) (Homo sapiens, UniProt Q9NNX6); format: binding; settings: read-out: Kd of probe to immobilized tetrameric DC-SIGN
T2 sequence (Q9NNX6 59-404 limits assumed): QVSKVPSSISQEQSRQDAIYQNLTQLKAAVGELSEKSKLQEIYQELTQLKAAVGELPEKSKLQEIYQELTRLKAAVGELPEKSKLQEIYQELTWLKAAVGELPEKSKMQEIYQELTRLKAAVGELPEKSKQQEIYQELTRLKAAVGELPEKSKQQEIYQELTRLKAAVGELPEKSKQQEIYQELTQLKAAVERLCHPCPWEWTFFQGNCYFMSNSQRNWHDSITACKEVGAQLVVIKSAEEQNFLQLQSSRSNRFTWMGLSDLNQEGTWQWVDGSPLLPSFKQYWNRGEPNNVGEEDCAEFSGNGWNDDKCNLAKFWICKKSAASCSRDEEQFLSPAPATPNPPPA

CC(=O)N[C@@H]1C(O)O[C@H](CO)[C@@H](O)[C@@H]1O (some centres unmarked) [ManNAc, N-acetylmannosamine]
probe uptake by DC-SIGN-positive cells [1]: significant decrease

Man-Fl-BSA: fluorescent mannosylated glycoconjugate probe (fluorescein, mannose, BSA)
Kd [2]: 2 mM
